In ChEMBL document CHEMBL1154089, “Novel N-(3-carboxyl-9-benzyl-beta-carboline-1-yl)ethylamino acids: synthesis, anti-tumor evaluation, intercalating determination, 3D QSAR analysis and docking investigation” (Eur J Med Chem, 2009):
Active and inactive are the calls of the source. The calls are words filed in the database; no cut-off is given here.

How the values were obtained:
[1] = system: HL-60; test: Cytotoxicity against human HL60 cells after 48 hrs by MTT assay; type: functional, cell-based; conditions: HL-60, 48 h
Method in brief: (§1)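 Cells grown in DMEM or RPMI-1640 with 10% FBS plus penicillin/streptomycin. Seeded at 5 × 10^4 cells/ml and given 4 h at 37 °C in 5% CO2 before the medium was replaced with compound (0.1–400 µM, DMSO vehicle; vehicle control 1% DMSO). After 48 h, MTT added (final 0.5 mg/ml) for 4 h. Formazan dissolved in DMSO and read at 570 nm. IC50 is the concentration giving 50% growth inhibition.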

[2] = system: Mus musculus; test: Toxicity in ICR mouse assessed as tetanus at > 500 mg/kg, ip after 7 days; type: organism-based; set-up: dose 500 mg/kg, route intraperitoneal; conditions: in vivo, 168 h
Method in brief: (§2)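 Mice fasted overnight with free access to water, then given a single i.p. injection of 150, 300 or 500 mg/kg in 0.2 ml of 0.9% saline. Groups of 12 (six male, six female). Animals were watched continuously for up to 7 days for abnormal behaviour (tremor, twitch, jumping, tetanus, supination) or death. They were sacrificed on day 7, and heart, liver and kidneys were checked macroscopically. LD50 was estimated graphically.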

[3] = system: Mus musculus; test: Toxicity in ICR mouse assessed as twitch at > 500 mg/kg, ip after 7 days; type: organism-based; set-up: dose 500 mg/kg, route intraperitoneal; conditions: in vivo, 168 h; method in brief: as §2
[4] = system: CCRF S-180; test: Antitumor activity against mouse S180 cells xenografted in ICR mouse assessed as inhibition of tumor growth at 89 umol/kg, ip administered 24 hrs after tumor implantation once daily for 7 consecutive days measured after 24 hrs last post dose; type: functional; conditions: CCRF S-180, ip
Method in brief: (§3)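 S180 solid tumors in male ICR mice (10–12 weeks), 1 × 10^7 cells s.c. at the right armpit. Mice randomized at 24 h, n = 12 per group, and dosed i.p. daily in 0.2 ml 0.9% saline for 7 days. Tumors weighed 24 h after the final dose. Inhibition (%) = [(A − B)/A] × 100, where A is the mean tumor weight of saline controls and B is the mean of the treated group.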

[5] = system: Mus musculus; test: Toxicity in ICR mouse assessed as kidneys necropsy at > 500 mg/kg, ip after 7 days; type: organism-based, Kidney; set-up: dose 500 mg/kg, route intraperitoneal; conditions: in vivo, 168 h; method in brief: as §2
[6] = system: HeLa; test: Cytotoxicity against human HeLa cells after 48 hrs by MTT assay; type: functional, cell-based; method in brief: as §1
[7] = system: Mus musculus; test: Toxicity in ICR mouse assessed as supination at > 500 mg/kg, ip after 7 days; type: organism-based; set-up: dose 500 mg/kg, route intraperitoneal; conditions: in vivo, 168 h; method in brief: as §2
[8] = system: Mus musculus; test: Toxicity in ICR mouse assessed as death at > 500 mg/kg, ip after 7 days; type: organism-based; set-up: dose 500 mg/kg, route intraperitoneal; conditions: in vivo, 168 h; method in brief: as §2
[9] = system: Mus musculus; test: Toxicity in mouse S180 cells xenografted in ICR mouse assessed as increase in body weight at 89 umol/kg, ip administered 24 hrs after tumor implantation once daily for 7 consecutive days measured after 24 hrs last post dose; type: organism-based, CCRF S-180; conditions: in vivo
Method in brief: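 S180-bearing male ICR mice, n = 12 per group, given 89 µmol/kg i.p. daily in 0.2 ml 0.9% saline for 7 days, starting 24 h after s.c. implantation. Animals weighed daily. Result expressed as body-weight increase from the start of treatment, in g, mean ± SD.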

[10] = system: CCRF S-180; test: Antitumor activity against mouse S180 cells xenografted in ICR mouse assessed as inhibition of tumor growth at > 89 umol/kg, ip administered 24 hrs after tumor implantation once daily for 7 consecutive days measured after 24 hrs last post dose; type: functional, organism-based
[11] = system: CCRF S-180; test: Antitumor activity against mouse S180 cells xenografted in ICR mouse assessed as decrease in tumor weight at 0.0089 umol/kg, ip administered 24 hrs after tumor implantation once daily for 7 consecutive days measured after 24 hrs last post dose; type: functional
Method in brief: (§4)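 Male ICR mice, 10–12 weeks old. Solid tumors from 1 × 10^7 viable S180 ascites cells in 0.2 ml 0.9% saline, injected s.c. at the right armpit. Random allocation at 24 h, 12 per group. Dosed i.p. daily in 0.2 ml 0.9% saline for 7 days. Saline-only negative control; cytarabine 89 µmol/kg positive control. Tumors excised and weighed 24 h after the last dose. ANOVA used for statistics.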

[12] = system: CCRF S-180; test: Antitumor activity against mouse S180 cells xenografted in ICR mouse assessed as decrease in tumor weight at 89 umol/kg, ip administered 24 hrs after tumor implantation once daily for 7 consecutive days measured after 24 hrs last post dose; type: functional; method in brief: as §4
[13] = Cytotoxicity against human H1299 cells after 48 hrs by MTT assay; type: functional, cell-based; conditions: NCI-H1299, 48 h; method in brief: as §1
[14] = system: Mus musculus; test: Toxicity in ICR mouse assessed as jumping at > 500 mg/kg, ip after 7 days; type: organism-based; set-up: dose 500 mg/kg, route intraperitoneal; conditions: in vivo, 168 h; method in brief: as §2
[15] = system: CCRF S-180; test: Antitumor activity against mouse S180 cells xenografted in ICR mouse assessed as inhibition of tumor growth at 0.0089 umol/kg, ip administered 24 hrs after tumor implantation once daily for 7 consecutive days measured after 24 hrs last post dose; type: functional; conditions: CCRF S-180, ip; method in brief: as §3
[16] = system: Mus musculus; test: Toxicity in ICR mouse assessed as tremor at > 500 mg/kg, ip after 7 days; type: organism-based; set-up: dose 500 mg/kg, route intraperitoneal; conditions: in vivo, 168 h; method in brief: as §2
[17] = system: Mus musculus; test: Toxicity in mouse S180 cells xenografted in ICR mouse assessed as spleen index at 89 umol/kg, ip administered 24 hrs after tumor implantation once daily for 7 consecutive days measured after 24 hrs last post dose; type: organism-based, CCRF S-180; conditions: in vivo
Method in brief: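 S180-bearing male ICR mice (n = 12) received 89 µmol/kg i.p. daily in 0.2 ml saline for 7 days. Killed under ether 24 h after the last dose; spleens excised and weighed. Spleen index given as mean ± SD, […] body weight.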

[18] = Cytotoxicity against human MES-SA cells after 48 hrs by MTT assay; type: functional, cell-based; method in brief: as §1
[19] = system: CCRF S-180; test: Antitumor activity against mouse S180 cells xenografted in ICR mouse assessed as inhibition of tumor growth at 0.89 umol/kg, ip administered 24 hrs after tumor implantation once daily for 7 consecutive days measured after 24 hrs last post dose; type: functional; conditions: CCRF S-180, ip; method in brief: as §3
[20] = system: Mus musculus; test: Toxicity in ICR mouse assessed as heart necropsy at > 500 mg/kg, ip after 7 days; type: organism-based; set-up: dose 500 mg/kg, route intraperitoneal; conditions: in vivo, 168 h; method in brief: as §2
[21] = system: HepG2; test: Cytotoxicity against human HepG2 cells after 48 hrs by MTT assay; type: functional, cell-based; conditions: HepG2, 48 h; method in brief: as §1
[22] = system: Mus musculus; test: Toxicity in ICR mouse assessed as liver necropsy at > 500 mg/kg, ip after 7 days; type: organism-based; set-up: dose 500 mg/kg, route intraperitoneal; conditions: in vivo, 168 h; method in brief: as §2
[23] = system: CCRF S-180; test: Antitumor activity against mouse S180 cells xenografted in ICR mouse assessed as decrease in tumor weight at 0.89 umol/kg, ip administered 24 hrs after tumor implantation once daily for 7 consecutive days measured after 24 hrs last post dose; type: functional; method in brief: as §4

With `C[C@H](NCCc1nc(C(=O)O)cc2c3ccccc3n(Cc3ccccc3)c12)C(=O)O` the IC50 [1] was 28.1 µM, the Activity [2] was “Non-toxic” and the Activity [3] was “Non-toxic”. For the same molecule, the inhibition in vivo at 89 µmol/kg [4] was 55.2%, the Activity [5] was “Non-toxic” and the IC50 [6] was 122 µM. For the same molecule, the Activity [7] was “Non-toxic”, the Activity [8] was “Non-toxic” and the Activity [9] was 12.92 g. The Activity [10] was “Active”, the Activity [11] was 1.64 g and the Activity [12] was 0.74 g. The IC50 [13] was 81.8 µM, the Activity [14] was “Non-toxic” and the inhibition in vivo at 0.0089 µmol/kg [15] was 1.5%. For the same molecule, the Activity [16] was “Non-toxic”, the Activity [17] was 13.3 mg/g and the IC50 [18] was 120 µM. For the same molecule, the inhibition in vivo at 0.89 µmol/kg [19] was 25.6%, the Activity [20] was “Non-toxic” and the IC50 [21] was 242 µM. For the same molecule, the Activity [22] was “Non-toxic” and the Activity [23] was 1.22 g.
